Screens: PubChem, several laboratories
Shown are actives, neighbours in structure and some others; about 4.8% of the full set was active somewhere.
RORA act: activators of orphan receptor RORA, primary screen, cell-based, luminescence; 1.5% of 65,000 active; activation, % at 10 µM; CHO-K1 Gal4-RORA LBD luciferase reporter; percent increase over mock-subtracted basal signal; Nuclear receptor ROR-alpha (Homo sapiens), P35398;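 active = activation above the mean of all tested compounds plus 3 SD, cut at about 49% in these data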;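 note: 0% = DMSO-treated RORA cells and 100% = added signal equal to DMSO minus mock-transfected cells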
SF1 activator: activators of human SF-1, primary screen, cell-based, CHO-K1, Gal4-SF-1 LBD, luciferase luminescence; Steroidogenic factor 1 (Homo sapiens), Q13285; CHO-K1 Gal4-SF-1 LBD luciferase reporter; % increase over DMSO SF-1-specific signal; activation, % at 10 µM; 1.9% of 65,000 active; AID 522, 2006;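 active = activation above the mean activation of all tested compounds plus 3 SD, cut at about 50% in these data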
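Material: Gal4–SF-1 LBD one-hybrid luciferase reporter in CHO-K1 cells | Amount: 4,000 cells per well | Compound dosing: 10 µM single point, 1% DMSO | Schedule: 20 h compound treatment, 37 °C | Measured by: SteadyLite luciferase luminescence | Evaluation: Percent activation versus DMSO | Control set: DMSO-treated SF-1-transfected cells as negative, DMSO-treated mock-transfected cells lacking SF-1 as background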
ERb coact inh: inhibitors of ERβ-SRC1 coactivator interaction, primary screen, biochemical, TR-FRET, ERβ LBD, SRC-1 peptide; Estrogen receptor beta (Homo sapiens), Q92731; TR-FRET ER-beta LBD / SRC1-Cy5 peptide binding; receptor agonist-loaded with 1 µM estradiol; inhibition, % at 25.6 µM; 1.3% of 86,000 active; AID 633, 2007;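 active = compounds whose percent inhibition of the receptor-coactivator binding signal exceeds about 50% in the single-dose screen, limit read from the data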;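 note: 0% = receptor plus peptide wells without compound and 100% = peptide-only wells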
Target sequence (Q92731 whole entry, looked up, the tested form may be a part): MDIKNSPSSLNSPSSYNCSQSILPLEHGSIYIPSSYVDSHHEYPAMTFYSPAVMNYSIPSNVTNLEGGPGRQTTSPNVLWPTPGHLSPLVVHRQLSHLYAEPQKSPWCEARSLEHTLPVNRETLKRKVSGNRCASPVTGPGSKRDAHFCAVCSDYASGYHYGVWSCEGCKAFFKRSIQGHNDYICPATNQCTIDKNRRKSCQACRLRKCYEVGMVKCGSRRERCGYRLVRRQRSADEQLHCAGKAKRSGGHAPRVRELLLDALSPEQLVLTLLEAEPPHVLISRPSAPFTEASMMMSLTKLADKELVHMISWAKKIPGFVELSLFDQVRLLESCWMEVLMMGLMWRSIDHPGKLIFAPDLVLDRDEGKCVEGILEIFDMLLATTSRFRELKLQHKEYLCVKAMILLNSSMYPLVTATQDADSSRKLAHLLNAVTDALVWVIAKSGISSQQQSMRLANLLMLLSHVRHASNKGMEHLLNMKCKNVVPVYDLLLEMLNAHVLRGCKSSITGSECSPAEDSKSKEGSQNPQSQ
ERa SRC1 pot: enhancers of ERα–SRC-1 coactivator binding, primary screen, biochemical, TR-FRET, ERα LBD, low estradiol; 1.3% of 86,000 active; AID 639, 2007; coactivator binding (% of control), % at 25.6 µM; TR-FRET ERalpha-LBD/SRC-Cy5 coactivator binding, 2 h; 100 = basal binding, no effect; in the data active = activity above about 200%;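 note: binding measured in presence of low estradiol as agonist stimulus; 0% = peptide alone without receptor and 100% = receptor with peptide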
PTK2B oligo ant: antagonists of Pyk2 self-association, primary screen, Q293 cells, FERM NanoBiT luminescence, HTS; hits give low values; z-score (the deposit names both 25 µM and 10 µM); 0.83% of 99,000 active; AID 1347419, 2020;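 active = Z-score of -3 or lower, scaled per plate to the spread of control and sample wells; inactive = z-score above -3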;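 note: negative z-score means lost luminescence so less FERM oligomerization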
ERa coact inh: ERα–SRC-1 coactivator interaction inhibitors, primary screen, biochemical, TR-FRET, ERα LBD, estradiol-bound; Estrogen receptor (Homo sapiens), P03372; TR-FRET ER-alpha LBD / SRC-1 peptide; inhibition, % at 25.6 µM; 1.7% of 86,000 active; in the data active = inhibition above about 50%;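 note: 0% = receptor plus peptide control and 100% = peptide only without receptor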
* marks the source's active call; other numbers are inactive results; . = not tested or not shown; [ ] = dose if it differs, or a comment.

SMILES	RORA act	SF1 activator	ERb coact inh	ERa SRC1 pot	PTK2B oligo ant	ERa coact inh
COc1cc(OC)cc(C(=O)Nc2nc3ccccc3[nH]2)c1	.	.	-3.8	111.2	-0.61	-7.3
Nc1nc(SCc2ccccc2)ns1	23.8	55.0*	14.4	90.4	0.62	22.2
CSc1nnc2c3ccccc3n(CCc3ccccc3)c2n1	0.4	-23.5	-0.9	115.9	-3.3*	-5.1
CCC(C)NC(=O)Cn1cnc2sc(C)cc2c1=O (configuration not stated)	2.9	-0.4	.	.	-0.13	.
CNC(=O)c1sc2nc(-c3ccc(OC)cc3)cn2c1C	62.5*	26.9	0.8	96.0	.	1.4
O=C(c1ccccc1)c1ccc(N2CCOCC2)c(F)c1	74.2*	46.4	3.4	121.7	-0.58	-15.4
O=C(NCCc1ccccc1)c1ccc2nc(-c3ccco3)c(-c3ccco3)nc2c1	.	.	88.4*[fluorescence artefact?]	27.3	-0.4	86.3*[fluorescence artefact?]
CC(=O)COc1ccc2c3c(c(=O)oc2c1C)CCCCC3	25.7	53.9*	-1.6	98.5	0.7	1.0
COCCSc1ccccc1C(=O)Nc1cc(C)on1	4.4	2.9	95.9*[fluorescence artefact?]	62.2	0.52	-36.3
CCc1nc(SCC(=O)Nc2ccc3c(c2)OCCO3)c2oc3ccccc3c2n1	13.9	-14.5	56.8*[fluorescence artefact?]	232.6*[fluorescence artefact?]	-0.16	64.2*[fluorescence artefact?]
O=C(c1cnn(-c2ccccc2)c1)c1ccc2ccccc2c1O	.	.	.	.	0.26	.
COc1ccc(C(=O)Nc2ccc(S(=O)(=O)N3CCc4ccccc43)cc2)cc1	.	.	-2.9	88.6	-3.15*	-8.4
CC(=O)c1cccc(NC(=O)CN(c2ccccc2)S(C)(=O)=O)c1	0.5	-20.6	47.5	710.8*[fluorescence artefact?]	-0.08	27.6
O=C(Nc1ccc(-c2cn3ccsc3n2)cc1)C1CCCC1	29.9	58.5*	0.7	101.9	-0.63	1.0
CCN(CC)c1ccc(-c2nn3c(-c4ccccc4OC)nnc3s2)cc1	-51.3	-66.8	15.1	366.0*	-4*	2.6
Cc1cccc2sc(NC(=O)c3ccc(Cl)s3)nc12	22.7	49.8*	-7.2	105.5	.	-2.6
Cc1ccc2oc(=O)c3cc(C(=O)N4CCN(c5ncccn5)CC4)sc3c2c1	-13.3	-7.0	29.1	141.6	.	74.2*[fluorescence artefact?]
O=C(COC(=O)COc1ccc(Nc2ccccc2)cc1)NCc1ccco1	7.6	-3.5	52.0*[fluorescence artefact?]	68.8	0.62	30.1
CCCCC(=O)NC(Nc1nc(C2CC2)cs1)(C(=O)OCC)C(F)(F)F (configuration not stated)	12.4	-5.0	-7.5	135.1	-0.14	-13.3
Cc1cccc(-n2c(CNC(=O)c3ccc(S(=O)(=O)N(C)C)cc3)nnc2SCC(=O)Nc2ccc(F)cc2)c1	.	.	.	.	0.46	.
COc1ccc2nc(NC(=O)c3cccc(OCc4c(C)noc4C)c3)sc2c1	86.2*	35.8	7.4	129.5	-2.77	2.5
CCOC(=O)c1sc(-c2ccc(F)cc2)cc1N	.	.	.	.	0.1	.
COc1cccc(OC)c1-c1nn2c(-c3cc(-c4ccccc4)n[nH]3)nnc2s1	13.9	-3.9	.	.	-3.1*	.
COc1cc(S(=O)(=O)N2CCN(c3ccc(F)cc3)CC2)ccc1Cl	-3.7	5.2	.	.	-3.28*	.
O=c1ccc2cc3c([nH]c4ccc(Br)cc43)oc-2c1O	-9.6	1.3	74.4*[fluorescence artefact?]	19.4	-1.43	71.9*[fluorescence artefact?]
SMILES	RORA act	SF1 activator	ERb coact inh	ERa SRC1 pot	PTK2B oligo ant	ERa coact inh
C=CCn1c(=O)c(C#N)cc2c(=O)n3ccccc3nc21	2.0	-13.9	56.9*	40.5	0.75	55.5*
CCOc1ccc(-c2nc(C#N)c(NC3CC3)o2)cc1	62.8*	8.7	.	.	0.07	.
O=C(CCCCCn1c(=S)[nH]c2ccc(Br)cc2c1=O)NCC1CCCO1 (configuration not stated)	.	.	30.4	115.6	0.02	52.1*[fluorescence artefact?]
O=c1oc(-c2ccco2)nc2ccccc12	-0.4	-3.0	-1.5	90.5	-1.14	4.2
O=C(NC(c1ccccc1)c1c(O)ccc2ccccc12)c1ccccc1Cl (configuration not stated)	.	.	.	.	-3.33*	.
Cc1cc(OCCn2cc(/C(N)=N/O)c3ccccc32)ccc1Cl	.	.	.	.	-1.42	.
Cc1oc2c(O)c(O)ccc2c(=O)c1-c1cnn(-c2ccccc2)c1	.	.	.	.	-1.85	.
CCCCn1c(SCC(N)=O)nc2c(sc3ccccc32)c1=O	.	.	23.8	263.4*	-1.95	53.0*[fluorescence artefact?]
COC(=O)c1ccc(CSc2nc3ccccc3[nH]2)o1	.	.	-4.3	100.9	2.01	-0.3
COc1ccc(OC)c(N2C(=O)[C@@H]3C(c4ccccc4Cl)=NO[C@@H]3C2=O)c1	11.0	-8.6	79.0*	22.8	0.74	78.6*
NC(=O)c1sc2cc(C(F)(F)F)cnc2c1-c1cccs1	.	.	2.7	111.2	-0.91	0.4
Cc1cccc(Cn2cnc3ccccc32)c1	.	.	10.2	92.0	1.14	19.9
O=S1(=O)N=C(Nc2nc3c(s2)CCCC3)c2ccccc21	95.8*	51.3*	-11.1	86.8	0.44	-16.6
CN(C)CC(C)(C)NS(=O)(=O)c1ccc(Cl)cc1	-13.1	-20.6	17.6	106.8	-0.01	11.6
Cc1c(-c2nc(N)nc(Nc3ccc(F)cc3)n2)oc2ccccc12	73.8*	77.9*	-22.4	113.7	-1.59	-27.6
CC(C)CNC(=O)c1ccc(COc2ccc(Cl)cc2Cl)o1	.	.	4.6	81.9	-0.14	0.7
O=C(Nc1nc(N2C(=O)c3ccccc3C2=O)n(-c2ccccc2)n1)c1ccc(Cl)cc1	.	.	1.6	114.8	-0.53	-0.4
COc1ccccc1NC(=O)C1=C(C)NC(SCC(=O)c2ccccc2)=C(C#N)C1c1ccco1 (configuration not stated)	34.1	12.5	4.5	277.8*[fluorescence artefact?]	-0.56	-8.3
Cc1onc(-c2ccccc2)c1C(=O)Nc1cccc2nsnc12	-1.4	-28.3	22.0	265.8*	0.01	35.8
CCOC(=O)N1CCC(NC(=O)c2csc3c2CCCC3)CC1	5.5	4.4	3.1	104.4	.	3.4
O=C1OC(Nc2ccc3c(c2)OCO3)c2ccccc21 (configuration not stated)	-21.7	12.3	52.0*	73.9	1.26	34.9
O=C(CSc1nc2[nH]ncc2c(=O)[nH]1)NCc1ccc(F)cc1	.	.	.	.	0.03	.
Cc1ccccc1NC(=S)NNC(=O)c1ccoc1C	.	.	.	.	0.84	.
